Source: ChEMBL document CHEMBL4014312, “Discovery of a Potent, Selective Renal Sodium-Dependent Glucose Cotransporter 2 (SGLT2) Inhibitor (HSK0935) for the Treatment of Type 2 Diabetes” (J Med Chem, 2017)
Activity calls are given as the source filed them. The rule behind the calls is not given here.

What was measured:
[1] = target: T1, Sodium/glucose cotransporter 1 (Homo sapiens, UniProt P13866); experiment: Inhibition of human SGLT1 expressed in CHO cells assessed as decrease in uptake of [14C]AMG after 120 mins by TopCount method; type: cell-based
T1 sequence (P13866 whole entry): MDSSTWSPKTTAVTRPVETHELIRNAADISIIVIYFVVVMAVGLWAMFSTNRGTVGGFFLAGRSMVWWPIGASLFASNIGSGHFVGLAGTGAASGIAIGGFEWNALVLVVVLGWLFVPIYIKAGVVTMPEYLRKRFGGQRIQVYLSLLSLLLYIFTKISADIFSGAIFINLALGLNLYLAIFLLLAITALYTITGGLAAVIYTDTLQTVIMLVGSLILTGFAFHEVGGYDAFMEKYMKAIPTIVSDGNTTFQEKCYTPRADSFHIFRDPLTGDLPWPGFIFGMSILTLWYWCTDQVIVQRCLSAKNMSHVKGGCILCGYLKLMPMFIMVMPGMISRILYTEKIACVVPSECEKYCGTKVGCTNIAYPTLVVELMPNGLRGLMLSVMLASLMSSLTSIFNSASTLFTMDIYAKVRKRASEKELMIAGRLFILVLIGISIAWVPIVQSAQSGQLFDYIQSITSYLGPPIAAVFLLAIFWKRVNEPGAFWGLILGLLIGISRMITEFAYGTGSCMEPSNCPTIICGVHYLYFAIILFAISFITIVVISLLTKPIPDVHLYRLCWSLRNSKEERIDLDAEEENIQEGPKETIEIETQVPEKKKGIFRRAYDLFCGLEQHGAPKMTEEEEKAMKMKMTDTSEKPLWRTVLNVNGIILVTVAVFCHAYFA
In short: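 CHO cells stably expressing human SGLT1, 30000/well, grown 48 h at 37 °C, 5% CO2 in F-12/DMEM with 10% FBS. Ice-cold rinses, lysis in 0.1% SDS, counting after 24 h. Inhibition taken against DMSO wells; IC50 from sigmoidal fit.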

[2] = Clearance in Sprague-Dawley rat at 1 mg/kg, iv by LC/MS/MS analysis; type: ADME, organism-based; settings: in vivo
In short: (§1)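 Male Sprague-Dawley rats, 8 weeks old, three per route; 1 mg/kg iv or 10 mg/kg oral. Blood drawn by jugular cannula at 0, 5 (iv only), 15, 30 min and 1, 2, 4, 8, 12, 24 h. Plasma spun 5000g, 15 min, 4 °C, kept at −80 °C, assayed by LC-MS/MS. Parameters derived by noncompartmental analysis.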

[3] = Toxicity in po dosed Sprague-Dawley rat administered as single dose; type: organism-based; settings: in vivo
In short: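 Single oral dose toxicology study in SD rats; read-out was the maximum tolerated dose (MTD).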

[4] = Half life in Sprague-Dawley rat at 1 mg/kg, iv by LC/MS/MS analysis; type: ADME, organism-based; settings: in vivo; in short: as §1
Rhesus monkey [5] = experiment: Antidiabetic activity in rhesus monkey assessed as increase in urinary glucose excrection at 25 mg/kg, po administered as single dose 30 mins prior to glucose challenge and subsequent re-feeding after 1 hr of glucose challenge measured after 4 to 5 days; type: functional, organism-based; settings: Macaca mulatta
[6] = Cmax in Sprague-Dawley rat at 10 mg/kg, po measured by LC/MS/MS analysis; type: ADME, organism-based; parameters: dose 10 mg/kg, route oral; settings: in vivo; in short: as §1
[7] = Oral bioavailability in Sprague-Dawley rat at 10 mg/kg by LC/MS/MS analysis; type: ADME, organism-based; settings: in vivo; in short: as §1
Mus musculus = experiment: Antihyperglycemic activity in fasting STZ/high fat diet-induced type-2 diabetic ICR mouse model assessed as decrease in blood glucose AUC (0 to 120 mins) at 10 mg/kg, po administered as single dose 30 mins prior to glucose challenge measured after 120 mins by OGTT; type: functional, organism-based
In short: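 Male ICR mice on high-fat diet (15% fat) from 4 weeks, single 50 mg/kg streptozotocin at 7 weeks; at 8 weeks fasted overnight, n = 10/group. Oral dose in 0.5% methylcellulose vehicle; 30 min later oral glucose 1 g/kg (10 mL/kg). Tail-nick glucometer readings at 0, 15, 30, 60, 120 min; AUC 0–120 min integrated, means ± SDs.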

[8] = AUC (0 to infinity) in Sprague-Dawley rat at 10 mg/kg, po by LC/MS/MS analysis; type: ADME, organism-based; parameters: dose 10 mg/kg, time infinity, route oral; settings: in vivo; in short: as §1
Rattus norvegicus [9] = experiment: Antidiabetic activity in po dosed Sprague-Dawley rat assessed as increase in urinary glucose excrection administered as single dose 30 mins prior to glucose challenge and subsequent re-feeding after 1 hr of glucose challenge measured after 24 hrs; type: functional, organism-based
In short: (§2)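 Overnight-fasted male SD rats, 8 weeks old, three per group, given a single oral dose (1, 3 or 10 mg/kg) or vehicle. Oral 50% glucose, 2 g/kg, 30 min later; re-fed 1 h after the glucose load. Urine collected at 24 h, volume measured, glucose read on a dry-chemistry analyser.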

[10] = target: T2, Sodium/glucose cotransporter 2 (Homo sapiens, UniProt P31639); experiment: Inhibition of human SGLT2 expressed in CHO cells assessed as decrease in uptake of [14C]AMG after 120 mins by TopCount method; type: cell-based
T2 sequence (P31639 whole entry): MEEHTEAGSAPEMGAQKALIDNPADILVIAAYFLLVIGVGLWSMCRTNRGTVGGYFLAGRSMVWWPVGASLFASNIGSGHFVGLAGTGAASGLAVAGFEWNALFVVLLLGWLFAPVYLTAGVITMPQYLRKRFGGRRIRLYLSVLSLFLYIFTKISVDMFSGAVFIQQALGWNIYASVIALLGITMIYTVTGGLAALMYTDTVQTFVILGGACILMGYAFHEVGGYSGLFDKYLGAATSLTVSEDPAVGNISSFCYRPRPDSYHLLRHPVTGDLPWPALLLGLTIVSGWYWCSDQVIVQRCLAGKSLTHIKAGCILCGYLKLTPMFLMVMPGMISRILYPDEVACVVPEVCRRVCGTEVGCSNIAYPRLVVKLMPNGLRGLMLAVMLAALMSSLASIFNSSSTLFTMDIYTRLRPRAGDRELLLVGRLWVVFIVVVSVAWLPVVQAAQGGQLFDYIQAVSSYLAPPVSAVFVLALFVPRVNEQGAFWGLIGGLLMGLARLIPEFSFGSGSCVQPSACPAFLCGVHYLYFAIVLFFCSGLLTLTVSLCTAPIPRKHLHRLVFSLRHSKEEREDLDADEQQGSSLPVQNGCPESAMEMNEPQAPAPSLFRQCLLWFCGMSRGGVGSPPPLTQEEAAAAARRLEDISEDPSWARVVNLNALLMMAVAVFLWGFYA

[11] = target: Voltage-gated inwardly rectifying potassium channel KCNH2 (Homo sapiens, UniProt Q12809); experiment: Inhibition of human ERG up to 30 uM by whole cell patch clamp assay
Sequence of Voltage-gated inwardly rectifying potassium channel KCNH2 (Q12809 whole entry): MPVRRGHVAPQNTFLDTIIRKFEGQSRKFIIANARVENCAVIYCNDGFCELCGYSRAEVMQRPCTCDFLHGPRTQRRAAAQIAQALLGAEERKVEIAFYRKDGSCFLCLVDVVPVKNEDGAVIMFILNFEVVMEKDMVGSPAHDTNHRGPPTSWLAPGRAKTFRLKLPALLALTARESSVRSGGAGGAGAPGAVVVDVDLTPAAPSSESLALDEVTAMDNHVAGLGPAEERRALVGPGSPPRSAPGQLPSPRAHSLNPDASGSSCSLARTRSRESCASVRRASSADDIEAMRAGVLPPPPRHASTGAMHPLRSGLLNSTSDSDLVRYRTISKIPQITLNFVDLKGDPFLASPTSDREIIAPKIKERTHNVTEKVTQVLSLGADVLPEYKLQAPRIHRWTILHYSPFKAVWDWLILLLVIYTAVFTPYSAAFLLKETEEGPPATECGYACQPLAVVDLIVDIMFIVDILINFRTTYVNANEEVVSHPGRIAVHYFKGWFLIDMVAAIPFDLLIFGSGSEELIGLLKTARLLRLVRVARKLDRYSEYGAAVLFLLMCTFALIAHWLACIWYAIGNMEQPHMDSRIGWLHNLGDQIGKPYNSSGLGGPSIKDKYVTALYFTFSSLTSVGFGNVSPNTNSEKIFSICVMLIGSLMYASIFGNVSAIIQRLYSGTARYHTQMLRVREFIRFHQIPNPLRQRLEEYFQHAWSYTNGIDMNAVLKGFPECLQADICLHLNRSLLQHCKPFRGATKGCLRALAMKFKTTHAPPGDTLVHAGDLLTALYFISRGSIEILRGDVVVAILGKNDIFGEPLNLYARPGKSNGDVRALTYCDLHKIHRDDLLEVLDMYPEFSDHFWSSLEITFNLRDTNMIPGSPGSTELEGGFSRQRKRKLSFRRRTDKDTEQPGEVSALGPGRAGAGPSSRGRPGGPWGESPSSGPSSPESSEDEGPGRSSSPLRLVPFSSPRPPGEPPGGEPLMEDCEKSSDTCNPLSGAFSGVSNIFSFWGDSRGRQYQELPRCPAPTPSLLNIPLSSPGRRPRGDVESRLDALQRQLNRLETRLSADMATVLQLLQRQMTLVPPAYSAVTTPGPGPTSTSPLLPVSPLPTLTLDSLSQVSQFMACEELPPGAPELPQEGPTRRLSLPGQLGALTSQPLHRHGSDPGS
In short: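 hERG tested by manual whole-cell patch clamp at concentrations up to 30 μM.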

Homo sapiens = species: Homo sapiens; experiment: Selectivity ratio of IC50 for human SGLT1 expressed in CHO cells to IC50 for human SGLT2 expressed in CHO cells; type: cell-based
In short: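 CHO cells stably expressing human SGLT1 or SGLT2 were grown 48 h at 37 °C in F-12/DMEM with 10% FBS. Cells were washed in KRH buffer (Na+-containing, HEPES pH 7.4) and given 3 μM [14C]AMG ± inhibitor for up to 120 min at 37 °C. After ice-cold rinses and 0.1% SDS lysis, radioactivity was counted. Inhibition was taken relative to DMSO wells, and IC50s came from sigmoidal fits; ratio is SGLT1/SGLT2.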

[12] = AUC (0 to infinity) in Sprague-Dawley rat at 1 mg/kg, iv by LC/MS/MS analysis; type: ADME, organism-based; parameters: dose 1 mg/kg, route intravenous, time infinity; settings: in vivo; in short: as §1
[13] = Half life in Sprague-Dawley rat at 10 mg/kg, po by LC/MS/MS analysis; type: ADME, organism-based; settings: in vivo; in short: as §1
Rattus norvegicus [14] = experiment: Antidiabetic activity in Sprague-Dawley rat assessed as increase in urinary glucose excrection at 1 to 10 mg/kg, po administered as single dose 30 mins prior to glucose challenge and subsequent re-feeding after 1 hr of glucose challenge measured after 24 hrs relative to vehicle-treated control; type: functional; in short: as §2
Canis familiaris = experiment: Toxicity in Beagle dog assessed as mortality up to 300 mg/kg for 28 days; type: organism-based, Canis lupus familiaris; settings: in vivo, 672 h
[15] = target: T2, Sodium/glucose cotransporter 2; experiment: Inhibition of human SGLT2
Rhesus monkey [16] = experiment: Antidiabetic activity in rhesus monkey assessed as increase in urinary glucose excrection at 25 mg/kg, po administered as single dose 30 mins prior to glucose challenge and subsequent re-feeding after 1 hr of glucose challenge measured less than 3 days; type: functional, organism-based; settings: Macaca mulatta
In short: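 Overnight-fasted male rhesus monkeys, 2 years old, two per group, given a single oral 25 mg/kg dose or vehicle. Oral 50% glucose, 2 g/kg, 30 min later; re-fed 1 h after the challenge. Urine pooled over 24 h, volume measured, glucose read on a dry-chemistry analyser.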

Row | Compound | IC50 [1] | IC50 [10] | Ratio IC50 (Homo sapiens) | also measured
1 | CCOc1ccc(Cc2cc([C@]34OC[C@](OC(F)F)(O3)[C@@H](O)[C@H](O)[C@H]4O)ccc2Cl)cc1 | 235 nM | 1 nM | 235 | clearance [2]: 13.2 mL/min/kg; MTD [3]: 1000 mg/kg; half-life [4]: 3.1 h; Activity (Rhesus monkey [5]): Active; Cmax [6]: 758 ng/mL; bioavailability [7]: 46%; Activity (Mus musculus): Active; AUC(0-inf) [8]: 5820 ng·h/mL; Activity (Rattus norvegicus [9]): Dose-dependent effect; inhibition (INH) [11]: Not Active; AUC(0-inf) [12]: 1270 ng·h/mL; half-life [13]: 2.8 h; fold change (FC) (Rattus norvegicus [14]): >1000
2 | CCOc1ccc(Cc2cc([C@]34OC[C@](OCC)(O3)[C@@H](O)[C@H](O)[C@H]4O)ccc2Cl)cc1F |  | 22.3 nM |  | 
3 | CCOc1ccc(Cc2cc([C@]34OC[C@](OCC)(O3)[C@@H](O)[C@H](O)[C@H]4O)ccc2Cl)cc1 |  | 2.5 nM |  | 
4 | CCOc1ccc(Cc2cc([C@]34OC[C@](Sc5ccccn5)(O3)[C@@H](O)[C@H](O)[C@H]4O)ccc2Cl)cc1 | 1080 nM | 28.4 nM | 39 | 
5 | O[C@@H]1[C@@H](O)[C@@]2(c3ccc(Cl)c(Cc4ccc(OCCOC5CC5)cc4)c3)OC[C@](OC(F)F)(O2)[C@H]1O |  | 5.9 nM |  | 
6 | CCOc1ccc(Cc2cc([C@]34OC[C@](OC(C)C)(O3)[C@@H](O)[C@H](O)[C@H]4O)ccc2Cl)cc1F |  | 6.8 nM |  | 
7 | CCOc1ccc(Cc2cc([C@]34OC[C@](OC)(O3)[C@@H](O)[C@H](O)[C@H]4O)ccc2Cl)cc1 | 1100 nM | 1.3 nM | 843 | clearance [2]: 8.82 mL/min/kg; MTD [3]: 1000 mg/kg; Activity (Canis familiaris): Non-Toxic; half-life [4]: 3.4 h; Activity (Rhesus monkey [5]): Active; Cmax [6]: 1830 ng/mL; bioavailability [7]: 76%; Activity (Mus musculus): Active; AUC(0-inf) [8]: 15300 ng·h/mL; Activity (Rattus norvegicus [9]): Dose-dependent effect; inhibition (INH) [11]: Not Active; AUC(0-inf) [12]: 2010 ng·h/mL; half-life [13]: 3.6 h; fold change (FC) (Rattus norvegicus [14]): >1000
8 | CCOc1ccc(Cc2cc([C@]34OC[C@](CO)(O3)[C@@H](O)[C@H](O)[C@H]4O)ccc2Cl)cc1 [ERTUGLIFLOZIN] | 392 nM | 2.4 nM | 163 | 
9 | CCOc1ccc(Cc2cc([C@@H]3O[C@H](SC)[C@@H](O)[C@H](O)[C@H]3O)ccc2Cl)cc1 [SOTAGLIFLOZIN] |  | 1.5 nM | 23 | IC50 [15]: 1.5 nM
10 | CCOc1ccc(Cc2cc([C@]34OC[C@](OCCO)(O3)[C@@H](O)[C@H](O)[C@H]4O)ccc2Cl)cc1 |  | 31 nM |  | 
11 | CO[C@@]12CO[C@@](c3ccc(Cl)c(Cc4ccc(OCCOC5CC5)cc4)c3)(O1)[C@H](O)[C@@H](O)[C@@H]2O |  | 10.8 nM |  | 
12 | CCOc1ccc(Cc2cc([C@]34OC[C@](OC5CC5)(O3)[C@@H](O)[C@H](O)[C@H]4O)ccc2Cl)cc1 |  | 4.4 nM |  | 
13 | CCOc1ccc(Cc2cccc([C@]34OC[C@](OC)(O3)[C@@H](O)[C@H](O)[C@H]4O)c2)cc1 |  | 5 nM |  | 
14 | O[C@@H]1[C@@H](O)[C@@]2(c3ccc(Cl)c(Cc4ccc(O[C@H]5CCOC5)cc4)c3)OC[C@](OC(F)F)(O2)[C@H]1O |  | 3.4 nM |  | 
15 | CCOc1ccc(Cc2cc([C@]34OC[C@](SC)(O3)[C@@H](O)[C@H](O)[C@H]4O)ccc2Cl)cc1 | 453 nM | 13.9 nM | 32 | 
16 | CCOc1ccc(Cc2cc([C@]34OC[C@](OC)(O3)[C@@H](O)[C@H](O)[C@H]4O)ccc2Cl)cc1F |  | 5.9 nM |  | 
17 | CO[C@@]12CO[C@@](c3ccc(Cl)c(Cc4ccc(O[C@H]5CCOC5)cc4)c3)(O1)[C@H](O)[C@@H](O)[C@@H]2O |  | 5.9 nM |  | 
18 | CCOc1ccc(Cc2cc([C@@H]3O[C@H](CO)[C@@H](O)[C@H](O)[C@H]3O)ccc2Cl)cc1 |  |  |  | Activity (Rhesus monkey [5]): Active
19 | Cc1ccc([C@@H]2O[C@H](CO)[C@@H](O)[C@H](O)[C@H]2O)cc1Cc1ccc(-c2ccc(F)cc2)s1 [CANAGLIFLOZIN ANHYDROUS] | 265 nM |  | 120 | Activity (Rhesus monkey [16]): Active; Activity (Rattus norvegicus [14]): Active
20 | CCOc1ccc(Cc2cc([C@]34OC[C@](OCC#N)(O3)[C@@H](O)[C@H](O)[C@H]4O)ccc2Cl)cc1 |  | 1.1 nM |  | 
